The test system of data set [1] is Hepatitis C virus. Nature of the data set: Antiviral activity against Hepatitis C virus subtype 1b with adaptive mutations of E1202G, T1280I, K1846T […] infected in human HuH7 cells assessed as inhibition of viral replication after 3 days by luciferase assay. In kind it is functional, organism-based, Hepacivirus hominis. The settings on record: genotype 1b, Huh-7, 72 h. The procedure, abridged: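 Huh7-Rep cells carrying the genotype 1b subgenomic luciferase reporter replicon (clone ET; adaptive mutations E1202G, T1280I, K1846T). 2500 cells per well were exposed to a nine-point 1/4 serial dilution of compound. Replication was read out as luciferase activity, and EC50 was derived from it. Values are averages of at least four repeats.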

A short description of data set [2]: Cytotoxicity against human MT4 cells expressing LTR-Luc after 3 days by luciferase assay. In kind it is cell-based. In outline:
(§1)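 Huh7 cells stably carrying luciferase under the CMV constitutive promoter, or MT4 cells with luciferase under the HIV LTR promoter, were cultured with or without compound dilutions for 3 days at 37 °C in humidified 5% CO₂. Luciferase activity served as the measure of proliferation, giving the CC₅₀ as 50% inhibition of growth. Values are averages of at least four repeats.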

Data set [3] is described as follows: Cytotoxicity against human HuH7 cells expressing CMV-Luc after 3 days by luciferase assay. In kind it is cell-based, Huh-7. In outline: as §1
Data set [4] in a line: AUC (0 to 7 hrs) in Sprague-Dawley rat at 10 mg/kg, po. The settings on record: plasma. The class given is ADME, organism-based. The arrangement: time < 7 hr, dose 10 mg/kg, route oral. The procedure, abridged:
(§2)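 Male Sprague-Dawley rats, three per dose, received a single oral solution in 20% hydroxypropyl-β-cyclodextrin. EDTA blood was collected at 0.5, 1, 2, 4, 7 and 24 h, kept on ice protected from light, and spun at 4 °C within 1 h; plasma was stored at −20 °C. Parent nucleoside was quantified by LC-MS after acetonitrile precipitation (standard curve 5-2000 ng/mL). Noncompartmental analysis.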

Data set [5] is described as follows: Tmax in Sprague-Dawley rat at 10 mg/kg, po. The class given is ADME, organism-based. Also on record: dose 10 mg/kg, route oral. Particulars: in vivo. In outline:
as §2

Data set [6] in a line: Tmax in Sprague-Dawley rat at 60 mg/kg, po. The class given is ADME, organism-based. The arrangement: dose 60 mg/kg, route oral. Particulars: in vivo. In outline: as §2
Data set [7] can be described thus: Cmax in Sprague-Dawley rat at 10 mg/kg, po. The class given is ADME, organism-based. The arrangement: dose 10 mg/kg, route oral. Particulars: in vivo. The procedure, abridged: as §2
A short description of data set [8]: AUC (0 to 7 hrs) in Sprague-Dawley rat at 60 mg/kg, po. In kind it is ADME, organism-based. The settings on record: plasma. Also on record: time < 7 hr, dose 60 mg/kg, route oral. In outline:
as §2

A short description of data set [9]: Cmax in Sprague-Dawley rat at 60 mg/kg, po. In kind it is ADME, organism-based. The arrangement: dose 60 mg/kg, route oral. Particulars: in vivo. In outline:
as §2

Data set [10] can be described thus: AUC (0 to 24 hrs) in Sprague-Dawley rat at 90 mg/kg, po. The class given is ADME, organism-based. The arrangement: time < 24 hr, dose 90 mg/kg, route oral. The settings on record: plasma. The procedure, abridged: as §2
The nature of data set [11]: Cmax in Sprague-Dawley rat at 90 mg/kg, po. Particulars: in vivo. The class given is ADME, organism-based. Also on record: dose 90 mg/kg, route oral. In outline: as §2
Data set [12] can be described thus: Cmax in Sprague-Dawley rat at 15 mg/kg, po. In kind it is ADME, organism-based. Also on record: dose 15 mg/kg, route oral. The settings on record: in vivo. The procedure, abridged:
as §2

Data set [13] in a line: Tmax in Beagle dog at 75 mg/kg, po. The class given is ADME, organism-based, Canis lupus familiaris. Also on record: dose 75 mg/kg, route oral. Particulars: in vivo. The procedure, abridged: (§3)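 Single oral dose given as a solution in 20% hydroxypropyl-β-cyclodextrin to Beagle dogs, three per dose. Blood was taken on EDTA at 0.5, 1, 2, 4, 6, 8, 24 and 48 h, kept on ice away from light, and centrifuged at 4 °C within 1 h; plasma was stored at −20 °C. Analyte was protein-precipitated with acetonitrile and measured by LC-MS (LOQ ≥5.00 ng/mL). Noncompartmental parameters.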

Data set [14] can be described thus: Cmax in Beagle dog at 15 mg/kg, po. The class given is ADME, organism-based, Canis lupus familiaris. The settings on record: in vivo. The arrangement: dose 15 mg/kg, route oral. The procedure, abridged: as §3
Data set [15] can be described thus: AUC (0 to 7 hrs) in Sprague-Dawley rat at 15 mg/kg, po. The arrangement: time < 7 hr, dose 15 mg/kg, route oral. The class given is ADME, organism-based. Particulars: plasma. The procedure, abridged: as §2
Data set [16] is described as follows: Cmax in Beagle dog at 75 mg/kg, po. In kind it is ADME, organism-based, Canis lupus familiaris. The arrangement: dose 75 mg/kg, route oral. The settings on record: in vivo. In outline:
as §3

Data set [17] in a line: Tmax in Sprague-Dawley rat at 90 mg/kg, po. In kind it is ADME, organism-based. The arrangement: dose 90 mg/kg, route oral. The settings on record: in vivo. In outline:
as §2

Data set [18] is described as follows: Tmax in Sprague-Dawley rat at 15 mg/kg, po. In kind it is ADME, organism-based. The arrangement: dose 15 mg/kg, route oral. The settings on record: in vivo. In outline:
as §2

The nature of data set [19]: AUC (0 to 24 hrs) in Beagle dog at 15 mg/kg, po. In kind it is ADME, organism-based, Canis lupus familiaris. The arrangement: time < 24 hr, dose 15 mg/kg, route oral. Particulars: plasma. In outline:
as §3

Data set [20] is described as follows: AUC (0 to 24 hrs) in Beagle dog at 75 mg/kg, po. In kind it is ADME, organism-based, Canis lupus familiaris. Also on record: time < 24 hr, dose 75 mg/kg, route oral. Particulars: plasma. In outline:
as §3

Data set [21] is described as follows: Tmax in Beagle dog at 15 mg/kg, po. The class given is ADME, organism-based, Canis lupus familiaris. The arrangement: dose 15 mg/kg, route oral. The settings on record: in vivo. In outline:
as §3

The structures appear in SMILES notation. pEC50: −log10 of the molar value.

The values below come from ChEMBL document CHEMBL1275401, “2'-Deoxy-2'-spirocyclopropylcytidine revisited: a new and selective inhibitor of the hepatitis C virus NS5B polymerase” (J Med Chem, 2010).

On to `C[C@@]1(F)[C@H](O)[C@@H](CO)O[C@H]1n1ccc(N)nc1=O`, for which the pEC50 in [1] is 5.72. Further, the cytotoxic concentration (CC50) at 72 h in data set [2] and in [3] was more than 98.4 µM in each case.

Turning to `Nc1ccn([C@@H]2O[C@H](CO)[C@@H](O)C23CC3)c(=O)n1`, in [1], the pEC50 was 5.14. Moreover, the CC50 at 72 h in data set [2] and in [3] was more than 98.4 µM each time. The figures for the AUC(0-t) at 7 h in data set [4] and in data set [8] were 248 ng·h/mL and 1640 ng·h/mL, respectively. The Tmax in [5] amounted to 1 h; in data set [6], 1.3 h. The Cmax in data set [7] was determined as 85 ng/mL; in [9] it was 527 ng/mL.

For the molecule `CC(C)C(=O)OC[C@H]1O[C@@H](n2ccc(N)nc2=O)C2(CC2)[C@@H]1OC(=O)C(C)C`, the exposure AUC(0-t) at 24 h in data set [10] was 40000 ng·h/mL; in data set [19], 37000 ng·h/mL; in data set [20] it was 204000 ng·h/mL. Moreover, the Cmax in data set [11] was 11400 ng/mL; in data set [12] it was 2390 ng/mL; in data set [14], 6300 ng/mL; in data set [16] it was 42800 ng/mL. Further, the time to peak (Tmax) in data set [13] amounted to 1.3 h; in data set [17], 0.7 h; in data set [18], 0.8 h; in data set [21] it was 1.5 h. For the same molecule, in data set [1], the negative logarithm of the EC50 (pEC50) is 4.69. The CC50 at 72 h in data set [2] and in [3] was more than 98.4 µM in each case. Also, the AUC(0-t) at 7 h in data set [15] is 7220 ng·h/mL.

For the molecule `C[C@@]1(O)[C@H](O)[C@@H](CO)O[C@H]1n1ccc(N)nc1=O`, in data set [1], the pEC50 is 5.34. Moreover, the 50% cytotoxic concentration (CC50) at 72 h in data set [2] and in [3] was more than 98.4 µM in each case.

Turning to `CC(C)C(=O)O[C@@H]1[C@@H](CO)O[C@@H](n2ccc(N)nc2=O)C12CC2`, the pEC50 in [1] was 4.37. For the same molecule, the half-maximal cytotoxic concentration (CC50) at 72 h in [2] and in [3] was more than 98.4 µM each time. The same molecule registered an AUC(0-t) at 7 h in data set [4] of 2620 ng·h/mL. The Tmax in data set [5] was 0.7 h. The same molecule showed a Cmax in data set [7] of 184 ng/mL.

As to `[N-]=[N+]=N[C@]1(CO)O[C@@H](n2ccc(N)nc2=O)[C@H](O)[C@@H]1O` [4'-AZIDOCYTIDINE], the negative-log EC50 (pEC50) in data set [1] was 5.37. Besides, the CC50 at 72 h in data set [2] and in data set [3] was more than 98.4 µM each time.

One may read the pEC50 as the negative decadic logarithm of the EC50, by convention in mol/L. In general, CC50 refers to the concentration at which the toxic effect on the cells reaches its halfway point. The AUC(0-t) is exposure summed from dosing to a finite time, without extrapolation to infinity. The term Tmax denotes the time at which the peak concentration occurs. The Cmax is the peak of the concentration-time curve.
